Results gathered from unrelated publications.
Each line is one published result; the experiments were not run side by side.
Cell line: Jurkat
Observed: cell growth or viability

Structure (SMILES)	method	time	IC50
O=C1CCCCC1C1C2C=CC=CC1C(C1CC1)=C2 (stereo not drawn)	flow cytometry	–	39 nM
COc1cc(/C=C/C(=O)CC(=O)/C=C/c2ccc(O)c(OC)c2)ccc1O	MTT	48 h	28.9 µg/mL
COCCOCOc1cc(O)c(-c2cc(-c3ccc(C(=O)O)cc3)no2)cc1C12CC3CC(CC(C3)C1)C2	ATP luminescence	24 h	1950 nM
CCCCN(Cc1ccc(C(=O)NO)cc1)C(=O)Nc1ccccc1	ATP luminescence	72 h	7410 nM
CC[C@]1(O)C[C@H]2CN(CCc3c([nH]c4ccccc34)[C@@](C(=O)OC)(c3cc4c(cc3OC)N(C=O)[C@H]3[C@@](O)(C(=O)OC)[C@H](OC(C)=O)[C@]5(CC)C=CCN6CC[C@]43[C@@H]65)C2)C1	MTT	–	1.1 nM
CCCON(Cc1ccc(C(=O)NO)cc1)C(=O)Nc1ccccc1	ATP luminescence	72 h	7090 nM
C[C@@H](O)C(=O)CCCCCCC(=O)Nc1ccccc1	thymidine uptake	–	92000 nM
COCCOCOc1ccc(C(=O)/C=C/c2ccc(C(=O)O)cc2)cc1C12CC3CC(CC(C3)C1)C2	ATP luminescence	24 h	1800 nM
CC(=O)O[C@H]1C(=O)[C@@]2(C)[C@H]([C@H](OC(=O)c3ccccc3)[C@]3(O)C[C@H](OC(=O)[C@H](O)[C@@H](NC(=O)c4ccccc4)c4ccccc4)C(C)=C1C3(C)C)[C@]1(OC(C)=O)CO[C@@H]1C[C@@H]2O	–	72 h	2.8 nM
CCCCCCCCC1=CC2C=CC=CC1C2C1CCCCC1=O (stereo not drawn)	flow cytometry	–	79 nM
CC(=O)O[C@H](C)C(=O)CCCCCCC(=O)Nc1ccccc1	thymidine uptake	–	> 100000 nM
CCCCCC/C=C1\CC2C=CC=CC1C2C1CCCCC1=O (stereo not drawn)	flow cytometry	–	29 nM
COc1ccc(/C=C\c2cc(OC)c(OC)c(OC)c2)cc1O	–	–	5 nM
O=C1CCCCC1C1C2C=CC=CC1/C(=C/Cc1ccccc1)C2 (stereo not drawn)	flow cytometry	–	61 nM
COc1cccc2c1C(=O)c1c(O)c3c(c(O)c1C2=O)C[C@@](O)(C(=O)CO)C[C@@H]3O[C@H]1C[C@H](N)[C@H](O)[C@H](C)O1	MTT	48 h	2.5 µg/mL
